Published values from different studies.
pIC50: −log10 of the molar value.
Target: Acetylcholinesterase (ache, Electrophorus electricus, UniProt O42275)
Effect on: enzyme activity
Mode: inhibitor

| Compound | test | conditions | pIC50 |
| --- | --- | --- | --- |
| CC=C1[C@H]2C=C(C)C[C@]1(N)c1cc(F)c(=O)[nH]c1C2 | Ellman |  | 5.91 |
| C#CCN(C)c1nc(NCCCCC2CCN(Cc3ccccc3)CC2)c(C#N)c(-c2ccccc2)c1C#N | Ellman |  | 7.64 |
| CC=C1[C@H]2C=C(C)C[C@]1(N)c1cc(C)c(=O)[nH]c1C2 | Ellman |  | 6.46 |
| Cc1c(C(=O)[C@H]2[C@H](c3c[nH]c4ccccc34)[C@H]3CCCN3[C@]23C(=O)Nc2cc(Cl)ccc23)cnn1-c1ccccc1 | Ellman |  | < 4.00 |
| CC=C1[C@H]2C=C(C)C[C@]1(N)c1cc(O)c(=O)[nH]c1C2 | Ellman |  | 6.28 |
| COc1cccc2cc(C(=O)NCC3CCN(Cc4ccccc4)CC3)oc12 | Ellman |  | 4.70 |
| CC=C1[C@H]2C=C(C)C[C@]1(N)c1cc(OCC)c(=O)[nH]c1C2 | Ellman |  | 6.66 |
| Cc1c(C(=O)[C@H]2[C@H](c3cn(C)c4ccccc34)[C@H]3CSCN3[C@]23C(=O)Nc2ccccc23)cnn1-c1ccccc1 | Ellman |  | < 4.00 |
| C#CCNC(=O)c1cc2ccc(N(CC)CC)cc2oc1=O | Ellman | pH 7.6 | < 4.30 |
| CC1=C(C)C(=O)O[C@@H]([C@](C)(O)[C@H]2CC[C@H]3[C@@H]4[C@@H]5O[C@@H]5[C@@]5(O)CC=CC(=O)[C@]5(C)[C@H]4CC[C@]23C)C1 | Ellman |  | 3.97 |
| Cc1c(C(=O)[C@H]2[C@H](c3c[nH]c4ccccc34)[C@H]3CSCN3[C@]23C(=O)Nc2cc(Cl)ccc23)cnn1-c1ccccc1 | Ellman |  | < 4.00 |
| CC=C1[C@H]2C=C(C)C[C@]1(N)c1cc(N)c(=O)[nH]c1C2 | Ellman |  | 6.49 |
| O=C(NCCN1CCN(Cc2ccccc2)CC1)c1cc2cccc(O)c2o1 | Ellman |  | 4.70 |
| C#CCN(C)c1nc(NCCCC2CCN(Cc3ccccc3)CC2)c(C#N)cc1C#N | Ellman |  | 8.21 |
| CC(C)=CCC/C(C)=C/COc1cc(O)cc(O)c1C(=O)c1ccccc1 |  |  | 3.72 |
| Cc1c(C(=O)[C@H]2[C@H](c3cn(C)c4ccccc34)[C@H]3CSCN3[C@]23C(=O)Nc2cc(Cl)ccc23)cnn1-c1ccccc1 | Ellman |  | < 4.00 |
| O=C(NNS(=O)(=O)c1ccc(Br)cc1)C(=O)NNS(=O)(=O)c1ccc(Br)cc1 | Ellman | with preincubation | 5.48 |
| CCOc1ccc(C=NNC(=S)NCC(=O)c2ccccc2O)cc1 | Ellman |  | 3.38 |
| CC=C1[C@H]2C=C(C)C[C@]1(N)c1cc(OCCC)c(=O)[nH]c1C2 | Ellman |  | 4.99 |
| O=C(CNC(=S)NN=Cc1ccc([N+](=O)[O-])cc1)c1ccc([N+](=O)[O-])cc1 | Ellman |  | 3.35 |
| COP(=O)(OC)OC(C)=C1CCOC1=O | Ellman | pH 8 | < 3.00 |
